We go through 4 molecules from ChEMBL document CHEMBL1122872, “Synthesis and biological activities of some pseudo-peptide analogues of tetragastrin: the importance of the peptide backbone” (J Med Chem, 1985).

Residues, ends and D or L forms follow the SMILES beside them. *: point of attachment. Boc = CC(C)(C)OC(=O)*

Assay [1] can be described thus: Compound was tested in vitro for inhibition of [125I](Leu15)-HG-17 binding to isolated gastric mucosal cells. The class given is tissue-based, Rattus norvegicus, Gastric mucosa. In outline:
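Fundic mucosal cells, dispersed by collagenase/EDTA (about 45% parietal cells, 95% viable), were incubated at 5 × 10^6 cells/mL in Earle's medium without bicarbonate (10 mM Hepes, 0.2% BSA, pH 7.4). Incubation was with 20 pM [125I]-(Leu15)-HG-17 for 30 min at 37 °C across a range of peptide concentrations. Nonsaturable binding was taken with 1 × 10^-6 M unlabeled (Nle11)-HG-13. Quadruplicate determinations.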

Assay [2] concerns Rattus norvegicus. The assay can be described thus: Compound was tested in vivo for activity against gastrin induced acid secretion in rat. The class given is functional. In outline: (§1)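 In anaesthetized rats, peptide in alkaline aqueous solution was given as an iv bolus at various doses together with 80 pmol (Leu15)-HG-17 (submaximal dose). pH was recorded for 40 min. For each dose, H+ output with peptide plus gastrin was divided by output with gastrin alone and expressed as percent inhibition.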

The subject of assay [3] is Rattus norvegicus. As to the kind of experiment: Compound was tested in vivo for activity against gastrin induced acid secretion in rat; antagonist. It is filed as functional, organism-based. The following applies: filed as antagonist. In outline: as §1
Assay [4] has as its system Rattus norvegicus. The assay can be described thus: Compound was tested in vivo for activity against gastrin induced acid secretion in rat; agonist. The class given is functional, organism-based. As to conditions: filed as agonist.

As to `CC(C)C[C@@H](CN[C@@H](CC(=O)O)C(=O)N[C@@H](Cc1ccccc1)C(N)=O)NC(=O)[C@H](Cc1c[nH]c2ccccc12)NC(=O)OC(C)(C)C`, the IC50 in assay [1] stood at 250 nM. This molecule registered an ED50 in the assay with Rattus norvegicus [2] of 0.3 mg/kg. Also, in the assay on Rattus norvegicus [3], the Activity result is “Antagonist”.
Regarding `CC(C)C[C@H](NC(=O)[C@H](Cc1c[nH]c2ccccc12)NC(=O)OC(C)(C)C)C(=O)N[C@@H](CC(=O)O)C(=O)N[C@@H](Cc1ccccc1)C(N)=O` (Boc-WLDF-NH2), in assay [1], the IC50 was 500 nM. The Activity entry with Rattus norvegicus [4] was “Agonist”.
The corresponding values for `CC(C)C[C@H](NC[C@H](Cc1c[nH]c2ccccc12)NC(=O)OC(C)(C)C)C(=O)N[C@@H](CC(=O)O)C(=O)N[C@@H](Cc1ccccc1)C(N)=O` are 300 nM and “Agonist”.
In assay [1], `CC(C)C[C@H](NC(=O)[C@H](Cc1c[nH]c2ccccc12)NC(=O)OC(C)(C)C)C(=O)N[C@H](CN[C@@H](Cc1ccccc1)C(N)=O)CC(=O)O` showed a concentration for half-maximal inhibition (IC50) of 5000 nM. Further, it took a dose of 15 mg/kg to reach the 50% effect level in the assay with Rattus norvegicus [2] (ED50). Also, the Activity entry with Rattus norvegicus [3] is “Antagonist”.

What is called IC50 is the concentration that inhibits the measured activity by half. Low values mean inhibition by little substance, high ones a need for much substance. Broadly, the ED50 is the dose that gives a 50% effect, or the effect in half of the subjects. A lower ED50 goes with an effect at a small dose.
